Screening results (PubChem BioAssay)
CaV13 ICDI inh: Disruptors of the CACNA1D IQ motif to Ca2+-dependent inactivation inhibitor domain association, primary screening, Förster resonance energy transfer in intact living …; HEK cells, CFP/YFP FRET ICDI-IQ, plate reader, 10 min; percent FRET-ratio fall versus neutral wells; AID 743397; hit rate 0.098% among 340,000; inhibition, % at 12.3 µM;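 active = mean replicate inhibition of at least 30% and at least 1% of replicates passing that level; inconclusive = only one of the two criteria is met; inactive = neither criterion is met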;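 note: 0% = median of the neutral control wells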
T cruzi inh: inhibitors of intracellular T. cruzi growth, primary screen, luminescence, NIH3T3 host cells; inhibition, % (no concentration beside the values); AID 1885, 2009; T. cruzi beta-gal in NIH3T3, 90 h; hit rate 1.4% among 300,000;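 active = mean inhibition across valid replicates above about 55%, limit read from the data; inconclusive = mean below that limit but half or more replicates reach it; inactive = mean below it, under half of replicates reach it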;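 note: signal also drops with host cell toxicity which is not excluded here; 0% = plate median of DMSO wells and 100% = zero luminescence signal; higher percent means less beta-gal luminescence so fewer parasites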
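System: NIH/3T3 fibroblasts plus reporter T. cruzi. Medium: DMEM plus 2% FBS. Probe or stimulus: 5000 reporter trypomastigotes per well. Compound: single 50 nL compound addition per well in DMSO. Incubation: co-culture of at least 90 h after 3 h attachment. Detection: GalScreen β-gal luminescence, detergent lysis, 60 min. Evaluation: parasite load inhibition, %.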
N-glyco inh: increase of ERlucT glycosylation luciferase signal, primary screen, N-linked glycosylation inhibitor project, D54 ERlucT cells, luminescence, set 2; D54 ERlucT glycosylation luciferase reporter, 24 h; percent of 100 nM tunicamycin response; hit rate 0.23% among 360,000; AID 588692, 2011; reporter increase, % at 12.5 µM;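 active = mean luciferase reporter signal, scaled so untreated is 0 and the glycosylation-blocking control 100, at or above a set limit in every replicate; inconclusive = mean reaches the limit but not every replicate does; inactive = mean below the limit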;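 note: luciferase carries N-glycosylation sites so blocking glycosylation raises the light; 0% = median of neutral control wells and 100% = median of 100 nM tunicamycin wells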
PfHsp90 set2: growth inhibition of PfHsp90-expressing yeast, primary screen, antimalarial PfHsp90 inhibitor project, S. cerevisiae, BacTiter-Glo luminescence, single point, set 2 | BacTiter-Glo ATP, 48 h; yeast lacking PDR1 and PDR3 efflux regulators | hit rate 0.32% among 310,000 | inhibition, % at 9.4 µM;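 active = every replicate shows inhibition above about 80%, whatever the replicate mean, limit read from the data; inconclusive = mean inhibition reaches the set limit but some replicate falls short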;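 note: 0% = DMSO neutral controls and 100% = 20 µM radicicol positive controls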
PvdQ acylase: P. aeruginosa PvdQ acylase inhibitors, primary screen, biochemical, fluorescence, plate reader and imaging, single point; PvdQ acylase [Pseudomonas aeruginosa LESB58]; purified PvdQ acylase; inhibition, % at 10 µM; hit rate 0.063% among 340,000; AID 488965, 2010; in the data active = inhibition above about 30%, passing the limit was not always enough; inconclusive = no clear call, values can overlap the other calls;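 note: 0% = vehicle neutral wells and 100% = reference inhibitor wells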
HSF-1 act: HSF-1 activators, primary screen, NIH3T3-HGL cells, MG132 stress, luminescence, single point; NIH3T3-HGL HSF-1 luciferase reporter, 8 h; 100% = twice DMSO control signal; activation, % at 9 µM; hit rate 1.7% among 300,000; AID 504408, 2011;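 active = mean replicate activation of at least 50% with a set share of replicates each reaching 50%; inconclusive = only one of those two conditions met; inactive = mean below 50% and too few replicates reaching it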;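 note: 0% = median of the neutral control wells and 100% = twice that signal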
* = called active by the depositor; ? = inconclusive; · = not tested or not shown. This is a sample that favours compounds with a hit; in the whole collection about 3% have one here.

SMILES	CaV13 ICDI inh	T cruzi inh	N-glyco inh	PfHsp90 set2	PvdQ acylase	HSF-1 act
COc1ccc(N2C(=O)c3[nH]nc(-c4ccccc4)c3C2c2cccc(C(F)(F)F)c2)cc1 (centres undefined)	-4.8	·	·	·	·	·
COc1ccc(C2=CC3=C(Br)C(=O)C(C)(O)C(=O)C3=CO2)cc1 (centres undefined)	·	3.3	3.3	106.8*	-7.8	8.8
COc1cccc2[nH]c3c(N4CC(C)CC(C)C4)ncnc3c12 (centres undefined)	·	56.6*	·	·	·	20.4
COc1cccc2[nH]c3c(N4CCCC(C)C4)ncnc3c12 (centres undefined)	-6.8	28.9	11.7	-33.0	-8.6	8.0
O=[N+]([O-])c1ccccc1N/N=C/c1c[nH]c2ccccc12	0.8	-7.4	-6.5	10.1	-8.0	150.2*
CCNc1c(N)c(=O)oc2ccccc12	·	-10.4	-0.1	-7.8	2.7	-22.0
O=C(/C=C/c1ccccc1Cl)c1cccnc1	-8.1	-8.4	11.5	70.8	-8.6	8.5
Cc1ccc(C(=O)/C=C/NNC(=O)c2ccccc2O)cc1	-1.7	-9.6	-1.5	-10.9	-17.9	52.9*
CC(=O)Nc1cccc(N2C(=O)CC(N3CCC(C(=O)N4CCCCC4)CC3)C2=O)c1 (centres undefined)	-2.3	-33.5	0.5	-14.9	1.0	5.9
COc1cccc2sc(Nc3nnc(-c4ccc(F)cc4)o3)nc12	-5.9	42.8	7.5	-58.9	-15.1	6.3
CCOc1ccc(C(C)=O)cc1COc1cccnc1[N+](=O)[O-]	-7.2	-0.6	30.3*	24.8	-12.7	9.8
C[C@H]1CN(C(=O)OC(C)(C)C)CCN1c1ccc(N2CC[C@H](O)C2)c(C#N)c1	-8.6	·	·	·	·	·
Cc1ccc(Cn2cc(S(=O)(=O)c3ccc(C(C)C)cc3)c(=O)c3cc4c(cc32)OCO4)cc1	-4.1	37.1	2.5	0.1	3.8	64.1*
CC1=CC(C)[C@H](/C=N/n2c(=O)[nH]c3c([nH]c4ccc(Br)cc43)c2=O)C(C)C1 (some centres undefined)	1.8	63.7*	37.5*	5.1	-7.6	25.2
CN(C)CCCN(C(=O)c1ccco1)c1nc2cc3c(cc2s1)OCO3	-10.4	56.7*	5.8	5.3	3.3	34.4
O=C(NC(=S)Nc1nc(-c2ccccc2)cs1)c1ccco1	-7.1	3.5	2.3	-16.0	-19.1	23.8
COC(=O)c1cc(=O)nc(NN=Cc2ccccc2O)s1	-12.9	·	·	·	·	·
Cc1ccc(C(=O)N2CCC[C@@H]2C(=O)N2CCC[C@H]2C(=O)NCc2ccccc2)cc1C	-4.9	·	·	·	·	·
CSc1ccccc1-c1nnc(-c2ccc(Cl)cc2Cl)o1	-0.1	23.2	-1.1	21.1	-9.1	53.8*
Cc1cccn2c(=O)c3cc(S(=O)(=O)c4ccc(F)cc4)c(=N)n(Cc4ccco4)c3nc12	27.8	5.8	-0.1	-1.5	-2.9	97.7*
O=C(c1ccc2c(Cl)c3c(nc2c1)CCCC3)N1CCN(c2ccc(F)cc2)CC1	-5.1	-27.4	3.2	-17.4	10.1	72.5*
COC(=O)[C@@]12C[C@@H](CC(=O)NCC34CC5CC(CC(C5)C3)C4)C(=O)N(CCc3ccc(OC)c(OC)c3)C1=CCC(C)(C)C2	-4.0	·	·	·	·	·
O=[N+]([O-])c1ccc(S(=O)(=O)Nc2ccc(-c3csc(-c4ccccc4)n3)cc2)cc1	·	65.6*	·	·	·	19.3
COc1ccc(C(=O)NNC(=O)Cc2ccc(Cl)cc2)cc1	8.0	-1.3	0.1	-8.4	-9.3	7.5
CN(C)c1ccc(C(=S)N2CCN(S(=O)(=O)c3ccccc3)CC2)cc1	-2.3	56.4*	3.6	-17.3	4.7	17.9
SMILES	CaV13 ICDI inh	T cruzi inh	N-glyco inh	PfHsp90 set2	PvdQ acylase	HSF-1 act
O=C(C=P(c1ccccc1)(c1ccccc1)c1ccccc1)c1ccccc1-c1ccccc1C(=O)C=P(c1ccccc1)(c1ccccc1)c1ccccc1	-8.0	·	0.5	145.4*	7.9	-3.4
CCOC(=O)C1=C[C@@H](C(C)(C)C)N(S(=O)(=O)c2ccc([N+](=O)[O-])cc2)[C@H]1c1ccccc1Cl	-3.0	·	·	·	·	·
COc1ccc(C2CC=C(C(C)=O)CN2S(=O)(=O)c2ccccc2)cc1 (centres undefined)	-4.0	·	-2.3	·	·	·
CCC(C)n1ncn(-c2ccc(N3CCN(c4ccc(O)cc4)CC3)cc2)c1=O (centres undefined)	-5.5	-16.6	-2.3	-8.0	-10.5	0.5
CC(=O)c1sc(Nc2ccc(Oc3ccccc3)cc2)nc1C	-6.2	·	-13.1	·	·	·
O=c1c2c3c(sc2ncn1/N=C/c1ccc([N+](=O)[O-])o1)CCCC3	-5.3	-29.3	?	104.9*	-12.2	265.7*
COc1ccc(/C=C/C(=O)c2cc(Br)ccc2O)cc1OC	-5.9	-0.2	19.3	-8.0	-2.5	65.6*
CCOc1ccc(CN(C)CC(=O)Nc2cc(C)c(C)cc2[N+](=O)[O-])cc1	-5.5	9.1	-9.6	-3.6	-9.9	-4.5
Cc1cccn2c(=O)c3cc(S(=O)(=O)c4ccccc4)c(=N)n(Cc4ccco4)c3nc12	-13.9	-1.0	0.0	-11.3	2.3	48.9
O=C(Nc1ccc(Cl)c(Cl)c1)c1ccccc1	-0.9	·	-9.9	·	-18.8	·
COCCN1C(=O)CN(S(C)(=O)=O)CC1(C)C(=O)NCc1ccccc1 (centres undefined)	-15.9	·	·	·	·	·
CCc1ccc2oc(=O)cc(CN3CCN(Cc4ccccc4)CC3)c2c1	-2.2	61.4*	-1.0	-11.5	-4.8	8.3
CN(C)CCCN(C(=O)CCOc1ccccc1)c1nc2c(F)cccc2s1	-3.6	58.5*	-9.1	-37.7	-20.2	-0.5
COc1ccc2[nH]c3c(=O)n(/N=C/[C@H]4C(C)C=C(C)CC4C)c(=O)[nH]c3c2c1 (some centres undefined)	-6.6	1.4	0.0	-10.5	-13.8	1.2
C(C#CCCCCCCCCC[n+]1ccccc1)#CCCCCCCCCC[n+]1ccccc1	·	8.2	13.4	121.5*	-13.8	11.4
COc1ccc(C(=O)Oc2cc(N)n(S(=O)(=O)c3ccccc3)n2)cc1	96.7*	-13.9	2.0	-12.3	-21.9	6.5
CCOC(=O)c1ccc(Nc2ncnc3ccc(C)cc23)cc1	·	20.6	-1.1	-12.8	-9.5	-15.0
Cc1ccc(OCc2ccc(C(=O)Nc3nc4ccccc4n3Cc3ccccc3)o2)c([N+](=O)[O-])c1	-5.2	42.5	-1.7	-8.1	-4.3	10.2
Nc1ccn([C@@H]2O[C@H](C(=O)N[C@H](Cc3ccccc3)C(=O)N3CCC(F)(F)CC3)[C@@H](O)[C@H]2O)c(=O)n1	-7.3	·	·	·	·	·
O=C(Nc1ccc2c(c1)Cc1ccccc1-2)c1ccco1	-4.5	12.1	-10.9	13.4	8.2	56.2*
Cn1cccc1/C=C1\CCC/C(=C\c2cccn2C)C1=O	-20.3	6.4	-3.7	·	10.4	73.7*
O=C(O)C1CCCN1S(=O)(=O)c1cccc(S(=O)(=O)N2CCCC2C(=O)O)c1 (centres undefined)	-6.3	-16.1	1.0	26.6	-3.5	-23.1
